Activity calls are given as the source filed them. The calls are words filed in the database; no cut-off is given here.
Legend:
RAW264.7 [1] = assay: Antiinflammatory activity against LPS-stimulated mouse RAW264.7 cells assessed as inhibition of IL-10 production at 0.5 to 50 ug/ml pretreated for 4 hrs followed by challenge with 1 ug/mL LPS for 48 hrs by ELISA relative to control; format: functional, cell-based
RAW264.7 [2] = assay: Cytotoxicity against LPS-stimulated mouse RAW264.7 cells assessed as decrease in cell viability upto 100 ug/mL for 4 hrs by MTT assay in presence of 10 ug/mL LPS measured after 24 hrs
HEK293 [3] = assay: Antiinflammatory activity against LPS-stimulated NF-kappaB activated human HEK293 cells at 12.5 ug/ml pretreated for 4 hrs followed by challenge with LPS for 48 hrs by luciferase assay; format: functional, cell-based
Method in brief: (§1)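 NF-κB reporter 293 cells grown in DMEM with 10% FBS, penicillin 100 U/mL and streptomycin 100 μg/mL. Compounds tested at 12.5, 25, 50, 100 and 200 μg/mL, added 4 h before stimulation with 1 μg/mL LPS for 48 h. Cells then washed twice in PBS (pH 7.4) and lysed in passive lysis buffer, and luciferase activity read.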

RAW264.7 [4] = assay: Antiinflammatory activity against LPS-stimulated mouse RAW264.7 cells assessed as inhibition of TNFalpha production at 0.5 to 50 ug/ml pretreated for 4 hrs followed by challenge with 1 ug/mL LPS for 48 hrs by ELISA relative to control; format: functional, cell-based
RAW264.7 [5] = assay: Antiinflammatory activity against LPS-stimulated mouse RAW264.7 cells assessed as inhibition of IL-6 production at 0.5 to 50 ug/ml pretreated for 4 hrs followed by challenge with 1 ug/mL LPS for 48 hrs by ELISA relative to control; format: functional, cell-based
HEK293 [6] = assay: Antiinflammatory activity against LPS-stimulated NF-kappaB activated human HEK293 cells at 200 ug/ml pretreated for 4 hrs followed by challenge with LPS for 48 hrs by luciferase assay; format: functional, cell-based; method in brief: as §1
RAW264.7 [7] = assay: Antiinflammatory activity against LPS-stimulated mouse RAW264.7 cells assessed as inhibition of nitric oxide production at 0.5 to 50 ug/ml pretreated for 4 hrs followed by challenge with 1 ug/mL LPS for 24 hrs by Griess reaction method relative to control
HEK293 [8] = assay: Antiinflammatory activity against LPS-stimulated NF-kappaB activated human HEK293 cells at 100 ug/ml pretreated for 4 hrs followed by challenge with LPS for 48 hrs by luciferase assay; format: functional, cell-based; method in brief: as §1
HEK293 [9] = assay: Antiinflammatory activity against LPS-stimulated NF-kappaB activated human HEK293 cells at 25 ug/ml pretreated for 4 hrs followed by challenge with LPS for 48 hrs by luciferase assay; format: functional, cell-based; method in brief: as §1
RAW264.7 [10] = assay: Antiinflammatory activity against LPS-stimulated mouse RAW264.7 cells assessed as inhibition of IL1-beta production at 0.5 to 50 ug/ml pretreated for 4 hrs followed by challenge with 1 ug/mL LPS for 48 hrs by ELISA relative to control; format: functional, cell-based
HEK293 [11] = assay: Antiinflammatory activity against LPS-stimulated NF-kappaB activated human HEK293 cells at 50 ug/ml pretreated for 4 hrs followed by challenge with LPS for 48 hrs by luciferase assay; format: functional, cell-based; method in brief: as §1
RAW264.7 [12] = assay: Cytotoxicity against LPS-stimulated mouse RAW264.7 cells assessed as cell viability upto 50 ug/mL for 4 hrs by MTT assay in presence of 0.01 to 1 ug/mL LPS measured after 24 hrs; format: cell-based
Method in brief: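 Viability of RAW 264.7 cells measured by MTT colorimetric assay after 24 h incubation with compounds. Compounds were tested up to 50 μg/mL alongside LPS at 0.01, 0.1 or 1 μg/mL, and at 100 μg/mL with 10 μg/mL LPS.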

For `CC1(C)CC[C@]2(C(=O)O)CC[C@]3(C)C(=CC[C@@H]4[C@@]5(C)C[C@@H](O)[C@@H](O)[C@@](C)(CO)[C@@H]5CC[C@]43C)[C@@H]2C1`, which inhibition (RAW264.7 [1]) is on record?
The inhibition was “Active”.

And the Activity (RAW264.7 [2])?
Its Activity is “Toxic”.

What about the Activity (HEK293 [3]) of the same compound?
The Activity was “Active”.

What about the inhibition (RAW264.7 [4]) of the same compound?
The inhibition was “Active”.

And the inhibition (RAW264.7 [5])?
The inhibition was “Active”.

And the Activity (HEK293 [6])?
Its Activity is “Active”.

And the inhibition (RAW264.7 [7])?
The inhibition was “Active”.

What about the Activity (HEK293 [8]) of the same compound?
Its Activity is “Active”.

What about the Activity (HEK293 [9]) of the same compound?
Its Activity is “Active”.

What about the inhibition (RAW264.7 [10]) of the same compound?
Its inhibition is “Active”.

And the Activity (HEK293 [11])?
Its Activity is “Active”.

And the Activity (RAW264.7 [12])?
The Activity was “Non-toxic”.

How did the inhibition (RAW264.7 [1]) turn out when `CC1(C)CC[C@]2(C(=O)O)CC[C@]3(C)C(=C2C1)CC[C@@H]1[C@@]2(C)C[C@@H](O)[C@H](O)C(C)(C)[C@@H]2CC[C@]13C` was run?
Its inhibition is “Active”.

What about the Activity (RAW264.7 [2]) of the same compound?
The Activity was “Toxic”.

What about the Activity (HEK293 [3]) of the same compound?
The Activity was “Active”.

And the inhibition (RAW264.7 [4])?
The inhibition was “Active”.

What about the inhibition (RAW264.7 [5]) of the same compound?
The inhibition was “Active”.

What about the Activity (HEK293 [6]) of the same compound?
The Activity was “Active”.

What about the inhibition (RAW264.7 [7]) of the same compound?
Its inhibition is “Active”.

And the Activity (HEK293 [8])?
The Activity was “Active”.

And the Activity (HEK293 [9])?
The Activity was “Active”.

What about the inhibition (RAW264.7 [10]) of the same compound?
Its inhibition is “Active”.

What about the Activity (HEK293 [11]) of the same compound?
Its Activity is “Active”.

And the Activity (RAW264.7 [12])?
Its Activity is “Non-toxic”.

Which results are given for `C[C@@H]1CC[C@]2(C(=O)O)CC[C@]3(C)C(=CC[C@@H]4[C@@]5(C)C[C@@H](O)[C@H](O)[C@@](C)(CO)[C@@H]5CC[C@]43C)[C@@H]2[C@]1(C)O`?
inhibition (RAW264.7 [1]): Active; Activity (RAW264.7 [2]): Toxic; Activity (HEK293 [3]): Active; inhibition (RAW264.7 [4]): Active; inhibition (RAW264.7 [5]): Active; Activity (HEK293 [6]): Active; inhibition (RAW264.7 [7]): Active; Activity (HEK293 [8]): Active; Activity (HEK293 [9]): Active; inhibition (RAW264.7 [10]): Active; Activity (HEK293 [11]): Active; Activity (RAW264.7 [12]): Non-toxic

For `CC(=O)[C@H](C)CCC1=CC2=CC[C@@H]3[C@@]4(C)C[C@@H](O)[C@H](O)[C@@](C)(CO)[C@@H]4CC[C@@]3(C)[C@]2(C)CC1`, which inhibition (RAW264.7 [1]) is on record?
The inhibition was “Active”.

And the Activity (RAW264.7 [2])?
Its Activity is “Toxic”.

And the Activity (HEK293 [3])?
The Activity was “Active”.

And the inhibition (RAW264.7 [4])?
The inhibition was “Active”.

And the inhibition (RAW264.7 [5])?
The inhibition was “Active”.

What about the Activity (HEK293 [6]) of the same compound?
Its Activity is “Active”.

And the inhibition (RAW264.7 [7])?
The inhibition was “Active”.

What about the Activity (HEK293 [8]) of the same compound?
Its Activity is “Active”.

And the Activity (HEK293 [9])?
Its Activity is “Active”.

And the inhibition (RAW264.7 [10])?
The inhibition was “Active”.

What about the Activity (HEK293 [11]) of the same compound?
Its Activity is “Active”.

And the Activity (RAW264.7 [12])?
Its Activity is “Non-toxic”.

Which inhibition (RAW264.7 [1]) does the source give for `C[C@]12CCC(=O)C=C1CC[C@@H]1[C@@H]2[C@@H](O)C[C@@]2(C)[C@H]1CC[C@]2(O)C(=O)CO` here?
The inhibition was “Active”.

What about the inhibition (RAW264.7 [4]) of the same compound?
The inhibition was “Active”.

What about the inhibition (RAW264.7 [5]) of the same compound?
Its inhibition is “Active”.

And the inhibition (RAW264.7 [7])?
The inhibition was “Active”.

What about the inhibition (RAW264.7 [10]) of the same compound?
Its inhibition is “Active”.

— ChEMBL document CHEMBL1773051, “Anti-inflammatory triterpenes from the leaves of Rosa laevigata” (J Nat Prod, 2011)
